Measurements published in ChEMBL document CHEMBL4130603, “Anti-inflammatory Grayanane Diterpenoids from the Leaves of Rhododendron molle” (J Nat Prod, 2018).

How the values were obtained:
[1] = Cytotoxicity against mouse RAW264.7 cells assessed as survival rate at 200 uM measured in presence of LPS by MTT assay relative to control; type: cell-based; details: read-out: Survival
Summary of the method: (§1)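 RAW 264.7 mouse macrophages treated with compound at 200 μM, with or without 1 μg/mL LPS. Viability read by MTT and expressed as survival rate (%). Values are means ± SD, n = 3.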

RAW264.7 [2] = experiment: Antiinflammatory activity in mouse RAW264.7 cells assessed as inhibition of LPS-induced nitric oxide production by griess assay; type: functional, cell-based
Summary of the method: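 RAW 264.7 mouse macrophages induced with LPS; NO production measured over five test concentrations to derive IC50; means ± SD, n = 3; dexamethasone positive control.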

RAW264.7 [3] = experiment: Antiinflammatory activity in mouse RAW264.7 cells assessed as inhibition of LPS-induced nitric oxide production at 40 uM by griess assay relative to control; type: functional
Summary of the method: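 LPS-stimulated RAW 264.7 mouse macrophages; nitric oxide production measured; single-concentration screen of inhibition relative to control. Dexamethasone as positive control.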

[4] = Cytotoxicity against mouse RAW264.7 cells assessed as survival rate at 200 uM measured in absence of LPS by MTT assay relative to control; type: cell-based; details: read-out: Survival; summary of the method: as §1
RAW264.7 [5] = experiment: Cytotoxicity against mouse RAW264.7 cells at 200 uM measured in presence of LPS by MTT assay; type: cell-based; details: raw264.7, 200 µM
Summary of the method: (§2)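 MTT viability of RAW 264.7 mouse macrophages exposed to compound at 200 μM, with or without 1 μg/mL LPS; reported as cell survival rate (%).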

RAW264.7 [6] = experiment: Cytotoxicity against mouse RAW264.7 cells at 200 uM measured in absence of LPS by MTT assay; type: cell-based; details: raw264.7, 200 µM; summary of the method: as §2

Structure (SMILES) | viability at 200 µM [1] | IC50 (RAW264.7 [2]) | inhibition at 40 µM (RAW264.7 [3]) | viability at 200 µM [4] | Activity (RAW264.7 [5]) | Activity (RAW264.7 [6])
CC1(C)[C@@H](O)[C@H](O)[C@H]2[C@](C)(O)[C@@H]3CC[C@@H]4[C@@H](O)[C@@]3(C[C@@H](O)[C@@]21O)C[C@@]4(C)O | 90.4% | 8 µM | > 50% | 97% | – | –
CC1(C)[C@H]2O[C@H]2[C@H]2[C@](C)(O)[C@@H]3CC[C@@H]4[C@@H](O)[C@@]3(C[C@@H](O)[C@@]21O)C[C@@]4(C)O | 98.4% | 7 µM | > 50% | 96.5% | – | –
C=C1[C@@H]2[C@@H](O)[C@H](O)C(C)(C)[C@@]2(O)[C@H](O)C[C@]23C[C@@](C)(O)[C@H](CC[C@@H]12)[C@H]3O | 97.5% | 8.1 µM | > 50% | 98.1% | – | –
C=C1[C@@H]2[C@@H]3O[C@@H]3C(C)(C)[C@@]2(O)[C@H](O)C[C@]23C[C@@](C)(O)[C@H](CC[C@@H]12)[C@H]3O | 92% | 35.4 µM | > 50% | 90.3% | – | –
CO[C@H]1[C@H](O)C(C)(C)[C@@]2(O)[C@H](OC(C)=O)C[C@]34C[C@@](C)(O)[C@H](CC[C@H]3[C@@](C)(O)[C@H]12)[C@H]4O | 97.3% | 4.6 µM | > 50% | 98.3% | – | –
CC(=O)O[C@@H]1[C@H]2CC[C@H]3[C@@](C)(O)[C@@H]4[C@@H]5O[C@@H]5C(C)(C)[C@@]4(O)[C@H](O)C[C@@]13C[C@@]2(C)O | – | > 40 µM | – | – | Non-Toxic | Non-Toxic
CC(=O)O[C@@H]1C[C@]23C[C@@](C)(OC(C)=O)[C@H](CC[C@H]2[C@@](C)(O)[C@@H]2[C@@H]4O[C@@H]4C(C)(C)[C@@]12O)[C@H]3O | 99.7% | 10.1 µM | > 50% | 98.9% | – | –
C=C1[C@@H]2[C@@H](OC)[C@H](O)C(C)(C)[C@@]2(O)[C@H](O)C[C@]23C[C@@](C)(O)[C@H](CC[C@@H]12)[C@H]3O | – | > 40 µM | – | – | Non-Toxic | Non-Toxic
CO[C@@H]1[C@H]2C(C)=C3CC[C@@H]4[C@@H](O)[C@@]3(C[C@@H](OC(C)=O)[C@]2(O)C(C)(C)[C@H]1O)C[C@@]4(C)O | – | > 40 µM | – | – | Non-Toxic | Non-Toxic
C=C1[C@@H]2[C@@H](O)[C@H](O)C(C)(C)[C@@]2(O)[C@H](OC(C)=O)C[C@]23C=C(C)[C@H](CC[C@@H]12)[C@H]3O | – | > 40 µM | – | – | Non-Toxic | Non-Toxic
CO[C@H]1[C@H](O)C(C)(C)[C@@]2(O)[C@H](O)C[C@]34C[C@@](C)(O)[C@H](CC[C@H]3[C@@](C)(O)[C@H]12)[C@H]4O | – | > 40 µM | – | – | Non-Toxic | Non-Toxic
CC(=O)O[C@@H]1C[C@]23C[C@@](C)(O)[C@H](CC[C@H]2[C@@](C)(O)[C@@H]2[C@@H]4O[C@@H]4C(C)(C)[C@@]12O)[C@H]3O | 93.6% | 2.8 µM | > 50% | 101% | – | –
CC(=O)O[C@@H]1C[C@]23C[C@@](C)(O)[C@H](CC[C@H]2[C@@](C)(O)[C@@H]2C[C@H](O)C(C)(C)[C@@]12O)[C@H]3O | – | > 40 µM | – | – | Non-Toxic | Non-Toxic
CO[C@H]1[C@H](O)C(C)(C)[C@@]2(O)[C@H](OC(C)=O)C[C@]34C[C@@](C)(O)[C@H](CC[C@H]3[C@@](C)(O)[C@H]12)[C@H]4O[C@H]1[C@H](O)C(C)(C)[C@@]2(O)[C@H](OC(C)=O)C[C@]34C[C@@](C)(O)[C@H](CC[C@H]3[C@@](C)(O)[C@H]12)[C@H]4O | – | > 40 µM | – | – | Non-Toxic | Non-Toxic
CO[C@@H]1[C@H]2[C@@H](C)[C@]34CC[C@H]5C(C)=C[C@]3(C[C@@H](OC(C)=O)[C@]2(O4)C(C)(C)[C@H]1O)[C@@H]5O | – | > 40 µM | – | – | Non-Toxic | Non-Toxic
CC(=O)O[C@@H]1C[C@]23C[C@@](C)(O)[C@H](CC[C@H]2[C@@](C)(O)[C@@H]2[C@@H](O)[C@H](O)C(C)(C)[C@@]12O)[C@H]3O | 99.8% | 9.3 µM | > 50% | 98.8% | – | –
CC(=O)O[C@@H]1[C@H]2CC[C@H]3[C@@](C)(O)[C@@H]4[C@@H](O)[C@H](O)C(C)(C)[C@@]4(O)[C@H](OC(C)=O)C[C@@]13C[C@@]2(C)O | 93.9% | 10.3 µM | > 50% | 97.4% | – | –
C=C1[C@@H]2[C@@H](OC)[C@H](O)C(C)(C)[C@@]2(O)[C@H](OC(C)=O)C[C@]23C[C@@](C)(O)[C@H](CC[C@@H]12)[C@H]3O | – | > 40 µM | – | – | Non-Toxic | Non-Toxic
C=C1[C@@H]2[C@@H](O)[C@H](O)C(C)(C)[C@@]2(O)[C@H](OC(C)=O)C[C@]23C[C@@](C)(O)[C@H](CC[C@@H]12)[C@H]3O | – | > 40 µM | – | – | Non-Toxic | Non-Toxic
CC(=O)O[C@@H]1C[C@]23C=C(C)[C@H](CC[C@H]2[C@@](C)(O)[C@@H]2[C@@H]4O[C@@H]4C(C)(C)[C@@]12O)[C@H]3O | – | > 40 µM | – | – | Non-Toxic | Non-Toxic
CO[C@H]1[C@H](O)C(C)(C)[C@@]2(O)[C@H](OC(C)=O)C[C@]34C[C@@](C)(O)[C@H](CC[C@H]3[C@@](C)(O)[C@H]12)[C@H]4OC(C)=O | – | > 40 µM | – | – | Non-Toxic | Non-Toxic
CC(=O)O[C@@H]1C[C@]23C[C@@](C)(O)[C@H](CC[C@H]2[C@@](C)(O)[C@@H]2[C@@H](Cl)[C@H](O)C(C)(C)[C@@]12O)[C@H]3O | 95.2% | 5.8 µM | > 50% | 99.3% | – | –
C=C1C[C@@]23C[C@@H](O)[C@@]4(O)C([C@@H]5O[C@@H]5C4(C)C)[C@](C)(O)[C@@H]2CC[C@@H]1[C@H]3O (stereo partly specified) | – | > 40 µM | – | – | Non-Toxic | Non-Toxic
C=C1[C@@H]2CC[C@@H]3C[C@@]2(C[C@@H](O)[C@@]2(O)[C@H]1C[C@H](O)[C@]2(C)CO)C[C@@]3(C)O | – | > 40 µM | – | – | Non-Toxic | Non-Toxic
C=C1[C@@H]2CC[C@@H]3C[C@@]2(C[C@@H](OC(C)=O)[C@@]2(O)[C@H]1C[C@H](O)C2(C)C)C[C@@]3(C)O | – | > 40 µM | – | – | Non-Toxic | Non-Toxic
C=C1C[C@@]23C[C@@H](OC(C)=O)[C@@]4(O)[C@@H]([C@@H](O)[C@H](O)C4(C)C)[C@](C)(O)[C@@H]2CC[C@@H]1[C@H]3O | – | > 40 µM | – | – | Non-Toxic | Non-Toxic
CC(=O)O[C@@H]1C[C@@]23C[C@]4(C)O[C@@H](C[C@@H]4[C@H]2O)[C@H]3[C@@](C)(O)C2[C@@H]3O[C@@H]3C(C)(C)[C@]21O (stereo partly specified) | – | > 40 µM | – | – | Non-Toxic | Non-Toxic
C=C1[C@@H]2CC[C@@H]3C[C@@]2(C[C@@H](O)[C@@]2(O)[C@H]1C[C@H](O)C2(C)C)C[C@@]3(C)O | 93.8% | 3.5 µM | > 50% | 96.4% | – | –
C=C1[C@@H]2CC[C@@H]3[C@@H](O)[C@@]2(C[C@@H](O)[C@@]2(O)[C@H]1C[C@H](O)C2(C)C)C[C@@]3(C)O | – | > 40 µM | – | – | Non-Toxic | Non-Toxic
C[C@@H]1C[C@H]2[C@@H]3CCC4=CC(=O)C=C[C@]4(C)[C@@]3(F)[C@@H](O)C[C@]2(C)[C@@]1(O)C(=O)CO [DEXAMETHASONE] | 97.1% | 0.8 µM | – | 97.7% | – | –
